# Measurements of several laboratories.
# Target: cAMP-dependent protein kinase catalytic subunit alpha (PRKACA, Homo sapiens, UniProt P17612)
SMILES,observed,action,technique,tested at,measurement,result
CCCS(=O)(=O)Nc1ccc(F)c(C(=O)c2c[nH]c3ncc(-c4ccc(Cl)cc4)cc23)c1F,enzyme activity,inhibitor,,1 µM,inhibition,< 10%
Cn1cnc(Br)c1C1=CN(c2ncnc3[nH]cnc23)CCS1,enzyme activity,inhibitor,radiometric,2 µM,inhibition,90.2%
CCOc1cc(-c2nncn2C)ccc1Nc1ncc2cc(C)nc(NCC(C)(C)C)c2n1,enzyme activity,inhibitor,FRET,1 µM,inhibition,< 15%
O=C(Nc1cnn(-c2csc(C(=O)NC3COC3)c2)c1)Nc1ccccc1Cl,enzyme activity,inhibitor,,5 µM,remaining activity,99.8%
Cn1c2c(c3ccccc31)C(C#N)C(C)(C)NC2=O (stereo not shown),thermal stability,,DSF,10 µM,ΔTm,0.2 °C
COc1cc2ncnc(Nc3ccc(F)c(Cl)c3)c2cc1OCCCN1CCOCC1,cell-free assay,,,0.5 µM,remaining signal,96.3%
Cc1ccc(-n2nc(C(C)(C)C)cc2NC(=O)Nc2ccc(OCCN3CCOCC3)c3ccccc23)cc1,enzyme activity,inhibitor,,10 µM,inhibition,6%
N#CCCc1ccc2c(c1)-c1[nH]c3ccc([N+](=O)[O-])cc3c1CC(=O)N2,cell-free assay,,,0.5 µM,remaining signal,87.6%
FC(F)c1nc2ccccc2n1-c1nc(N2CCOCC2)nc(N2CCOCC2)n1,enzyme activity,inhibitor,,10 µM,remaining activity,76%
CNCc1ccccc1-c1csc([C@@H](C)Nc2nc(C)nc3cc(OC)c(OC)cc23)c1,cell-free assay,,competition with immobilised ligand,1 µM,remaining binding,100%
CCN(CC)CCNC(=O)c1c(C)[nH]c(/C=C2\C(=O)Nc3ccc(F)cc32)c1C,enzyme activity,inhibitor,,0.3 µM,inhibition,11%
Cc1ccc(C(=O)NCc2ccsc2)cc1C#Cc1cn(C(C)C)c2ncnc(N)c12,enzyme activity,inhibitor,,1 µM,activity vs control,103%
CN(C)c1ncnc(-c2ccc3nc(Nc4cc(CN5CCN(C(=O)CC(F)(F)F)CC5)ccn4)[nH]c3c2)c1Cl,cell-free assay,,competition with immobilised ligand,1 µM,remaining binding,100%
COc1cc(Nc2cnc(C#N)c(O[C@H](C)CN(C)C)n2)ncc1-c1cnn(C)c1,enzyme activity,inhibitor,radiometric,10 µM,remaining activity,78%
Cc1ccc(Nc2nccc(N(C)c3ccc4c(C)n(C)nc4c3)n2)cc1S(N)(=O)=O,enzyme activity,inhibitor,,0.3 µM,inhibition,6%
CC(C)(O)[C@H]1CC[C@H](Nc2ccc3ncc(-c4cccc(C(F)(F)F)c4)n3n2)CC1,enzyme activity,inhibitor,,1 µM,remaining activity,99.4%
O=C1Nc2ccc(Cl)cc2C1=Cc1cc(Cl)c(O)c(Cl)c1,cell-free assay,,,0.5 µM,remaining signal,101%
Cc1cnn2ncc(-c3ccnc(N(C)C)n3)c2c1,cell-free assay,,,1 µM,remaining signal,100%
CC(C)(C)c1nc2c(s1)c1nc(N)ncc1c1ccc(NS(=O)(=O)c3c(F)cccc3F)c(F)c12,enzyme activity,inhibitor,radiometric,1 µM,remaining activity,104%
COc1cc(/C=C/C(=O)CC(=O)/C=C/c2ccc(O)c(OC)c2)ccc1O,enzyme activity,inhibitor,,1 µM,activity vs control,94%
Cc1cc(-n2nc(Cc3cc(F)cc(C(F)(F)F)c3)nc2C)ccc1C(N)=O,cell-free assay,,competition with immobilised ligand,1 µM,remaining binding,100%
CCN(CC)c1ccc(C2=NNC(=O)CC2C)cc1[N+](=O)[O-] (stereo not shown),enzyme activity,inhibitor,,10 µM,remaining activity,100%
Nc1nc(NC2CCCCC2)sc1C(=O)c1ccccc1,enzyme activity,inhibitor,,10 µM,remaining activity,97%
CCN1CCC2(CC1)NC(=O)c1c(c3ccc(Cl)c(Cl)c3n1C)C2C#N (racemic),thermal stability,,DSF,10 µM,ΔTm,1.9 °C
COc1ccnn2ncc(-c3ccnc(N(C)C)n3)c12,cell-free assay,,,1 µM,remaining signal,100%
Cc1cc(NC(=O)c2cccc(S(F)(F)(F)(F)F)c2)cc(-n2ccn3nc(-c4cccnc4)cc23)c1,cell-free assay,,competition with immobilised ligand,1 µM,remaining binding,100%
Cn1c2c(c3ccc(Cl)c(Cl)c31)C(C#N)C(C)(C)NC2=O (stereo not shown),thermal stability,,DSF,10 µM,ΔTm,0.4 °C
Cn1c(=O)n(-c2ccc(C(C)(C)C#N)cc2)c2c3cc(-c4cnc5ccccc5c4)ccc3ncc21,enzyme activity,inhibitor,,10 µM,remaining activity,82%
O=C(CSc1nc2nccnc2c(=O)n1CCc1ccccc1)Nc1nccs1,enzyme activity,inhibitor,,10 µM,inhibition,6%
C=CC(=O)Nc1cc(Nc2nccc(Nc3cc(Cl)c(F)cc3C(C)(C)O)n2)c(OC)cc1N1CC[C@@H](N(C)C)C1,enzyme activity,inhibitor,,1 µM,inhibition,7%
Cc1ccc(NC(=O)c2ccc(C)c(C(F)(F)F)c2)cc1C#Cc1nn(C2CCC(O)CC2)c2ncnc(N)c12 (stereo not shown),cell-free assay,inhibitor,,10 µM,remaining signal,60%
CC1=C(C#N)[C@@H](c2ccc3[nH]nc(C)c3c2)C(C#N)=C(c2ccc(Cl)cc2)N1,cell-free assay,,competition with immobilised ligand,1 µM,remaining binding,96.7%
FC(F)(F)Oc1cccc(-c2cnc3ccc(-c4ccncc4)nn23)c1,enzyme activity,inhibitor,radiometric,1 µM,activity vs control,95%
CCOC(=O)c1cc2cc(-c3cc(C(=O)NCc4ccc(C(=O)O)cc4)nn3C)ccc2[nH]1,cell-free assay,,competition with immobilised ligand,0.1 µM,remaining binding,85%
Cc1ccc(NC(=O)c2ccc(CN3CCN(C)CC3)cc2)cc1Nc1nccc(-c2cccnc2)n1,enzyme activity,inhibitor,,0.5 µM,activity vs control,95.4%
COc1cc2ncnc(Nc3ccc(Oc4ccccc4)cc3C)c2cc1OC,enzyme activity,inhibitor,,1 µM,inhibition,3%
O=C(NS(=O)(=O)c1ccc(NCC2CCOCC2)c([N+](=O)[O-])c1)c1ccc(N2CCN(Cc3ccc(C(F)(F)F)cc3-c3ccc(Cl)cc3)CC2)cc1Oc1cnc2[nH]ccc2c1,cell-free assay,,competition with immobilised ligand,1 µM,remaining binding,76%
CCCOc1ccc(OC)c(F)c1C(=O)c1ccc(C(=O)N[C@@H]2CNC[C@H]2NC(=O)c2ccc3[nH]ncc3c2)cc1,enzyme activity,inhibitor,,10 µM,remaining activity,1%
Cn1c2c(c3ccc(Cl)c(Cl)c31)C(C#N)C1(CCOCC1)NC2=O (stereo not shown),thermal stability,,DSF,10 µM,ΔTm,0.1 °C
Cc1sc(C(=O)NC2COC2)cc1-n1cc(NC(=O)Nc2c(F)cccc2Cl)cn1,enzyme activity,inhibitor,,10 µM,remaining activity,94.5%
O=C(Nc1cccnn1)N1CCC(=Cc2cccc(Oc3ccc(C(F)(F)F)cn3)c2)CC1,cell-free assay,,competition with immobilised ligand,1 µM,remaining binding,100%
Cn1c2c(Cl)c(Cl)ccc2c2cn[nH]c(=O)c21,thermal stability,,DSF,10 µM,ΔTm,0.6 °C
CN(C)C1CCN(CC#Cc2nn(C3CCCC3)c3nc(NCc4ccccc4)ncc23)C1 (stereo not shown),enzyme activity,inhibitor,FRET,1 µM,inhibition,6%
